pIC50: −log10 of the molar value. In brackets after ≈: the same amount, converted by molar mass.
Experiments:
[1] = biological target: T1, Gonadotropin-releasing hormone receptor (Homo sapiens, UniProt P30968); test: Displacement of [125I]-(D-Trp6)-GnRH from human GnRH receptor
T1 sequence (P30968 whole entry): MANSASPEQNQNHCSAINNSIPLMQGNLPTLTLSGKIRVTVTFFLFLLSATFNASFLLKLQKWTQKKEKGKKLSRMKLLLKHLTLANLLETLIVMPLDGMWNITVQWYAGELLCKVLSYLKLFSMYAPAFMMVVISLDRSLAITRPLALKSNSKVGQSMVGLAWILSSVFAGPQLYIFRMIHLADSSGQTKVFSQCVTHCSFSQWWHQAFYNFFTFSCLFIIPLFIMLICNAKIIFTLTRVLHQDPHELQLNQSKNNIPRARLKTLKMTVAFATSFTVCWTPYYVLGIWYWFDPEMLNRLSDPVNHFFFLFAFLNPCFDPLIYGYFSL
Method in brief: (§1)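 Competition binding at overexpressed human or rat GnRH receptors against 125I-(D-Trp6)-GnRH; IC50 averaged from two independent experiments run in triplicate.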

[2] = biological target: T2, Gonadotropin-releasing hormone receptor (Rattus norvegicus, UniProt P30969); test: Displacement of [125I]-(D-Trp6)-GnRH from rat GnRH receptor; method in brief: as §1
T2 sequence (P30969 whole entry): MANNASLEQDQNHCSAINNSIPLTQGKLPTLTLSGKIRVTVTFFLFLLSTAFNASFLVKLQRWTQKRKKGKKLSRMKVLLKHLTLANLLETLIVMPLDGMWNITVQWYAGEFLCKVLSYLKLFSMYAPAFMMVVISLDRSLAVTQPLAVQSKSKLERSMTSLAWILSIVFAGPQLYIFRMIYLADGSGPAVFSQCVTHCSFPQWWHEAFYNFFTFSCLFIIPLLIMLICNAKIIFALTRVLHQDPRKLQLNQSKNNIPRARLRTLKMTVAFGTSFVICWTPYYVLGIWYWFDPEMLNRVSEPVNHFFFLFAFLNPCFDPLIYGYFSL

[3] = Reduction in leutinizing hormone release in (D-Trp6)-GnRH-stimulated rat primary pituitary cells by RIA; type: functional, cell-based; conditions: Pituitary gland cell
Method in brief: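 Primary rat pituitary cells stimulated with (D-Trp6)-GnRH; compound-driven reduction of LH release read as IC50.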

[4] = biological target: T1, Gonadotropin-releasing hormone receptor; test: Antagonist activity at human recombinant GnRH receptor expressed in HEK293 cells assessed as reduction in (D-Trp6)-GnRH-stimulated IP production by whole cell assay; type: functional, cell-based
Method in brief: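 Whole-cell assay, cells stimulated with (D-Trp6)-GnRH; compound-driven reduction of inositol phosphate read as IC50.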

[5] = Metabolic stability in rat liver microsomes assessed as half life; type: ADME, Microsome
[6] = Solubility at pH 7.4; type: physicochemical; conditions: buffer
CYP2C9 = CYP2C9 (Homo sapiens, UniProt P11712); test: Inhibition of CYP2C9 at 3 uM; type: ADME
CYP2C9, sequence (P11712 whole entry): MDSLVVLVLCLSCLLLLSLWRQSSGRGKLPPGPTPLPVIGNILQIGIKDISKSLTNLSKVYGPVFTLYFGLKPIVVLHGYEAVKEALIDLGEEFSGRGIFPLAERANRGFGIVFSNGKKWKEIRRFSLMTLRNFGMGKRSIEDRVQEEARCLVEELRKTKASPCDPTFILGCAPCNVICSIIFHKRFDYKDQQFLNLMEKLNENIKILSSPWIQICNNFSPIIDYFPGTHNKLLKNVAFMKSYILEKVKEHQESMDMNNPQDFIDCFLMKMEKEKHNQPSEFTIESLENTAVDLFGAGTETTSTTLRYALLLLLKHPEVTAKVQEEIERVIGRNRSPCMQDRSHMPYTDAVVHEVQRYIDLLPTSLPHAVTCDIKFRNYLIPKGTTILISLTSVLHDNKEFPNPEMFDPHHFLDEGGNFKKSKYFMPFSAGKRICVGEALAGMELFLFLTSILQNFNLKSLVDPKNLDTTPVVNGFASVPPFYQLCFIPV

CYP2D6 = CYP2D6 (Homo sapiens, UniProt P10635); test: Inhibition of CYP2D6 at 3 uM; type: ADME
CYP2D6, sequence (P10635 whole entry): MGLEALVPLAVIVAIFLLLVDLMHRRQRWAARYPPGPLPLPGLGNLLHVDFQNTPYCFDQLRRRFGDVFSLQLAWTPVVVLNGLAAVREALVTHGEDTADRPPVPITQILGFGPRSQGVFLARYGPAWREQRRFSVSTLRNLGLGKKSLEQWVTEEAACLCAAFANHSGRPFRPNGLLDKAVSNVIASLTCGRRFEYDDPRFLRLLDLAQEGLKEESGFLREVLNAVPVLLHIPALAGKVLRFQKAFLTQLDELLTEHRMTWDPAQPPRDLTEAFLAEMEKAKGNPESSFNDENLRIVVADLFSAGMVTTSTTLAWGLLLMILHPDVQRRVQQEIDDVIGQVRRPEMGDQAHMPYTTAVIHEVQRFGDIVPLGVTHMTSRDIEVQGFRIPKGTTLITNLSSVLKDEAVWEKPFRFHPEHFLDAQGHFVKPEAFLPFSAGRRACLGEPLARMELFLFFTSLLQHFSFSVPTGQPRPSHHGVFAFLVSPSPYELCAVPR

CYP3A4 = CYP3A4 (Homo sapiens, UniProt P08684); test: Inhibition of CYP3A4 at 3 uM; type: ADME
CYP3A4, sequence (P08684 whole entry): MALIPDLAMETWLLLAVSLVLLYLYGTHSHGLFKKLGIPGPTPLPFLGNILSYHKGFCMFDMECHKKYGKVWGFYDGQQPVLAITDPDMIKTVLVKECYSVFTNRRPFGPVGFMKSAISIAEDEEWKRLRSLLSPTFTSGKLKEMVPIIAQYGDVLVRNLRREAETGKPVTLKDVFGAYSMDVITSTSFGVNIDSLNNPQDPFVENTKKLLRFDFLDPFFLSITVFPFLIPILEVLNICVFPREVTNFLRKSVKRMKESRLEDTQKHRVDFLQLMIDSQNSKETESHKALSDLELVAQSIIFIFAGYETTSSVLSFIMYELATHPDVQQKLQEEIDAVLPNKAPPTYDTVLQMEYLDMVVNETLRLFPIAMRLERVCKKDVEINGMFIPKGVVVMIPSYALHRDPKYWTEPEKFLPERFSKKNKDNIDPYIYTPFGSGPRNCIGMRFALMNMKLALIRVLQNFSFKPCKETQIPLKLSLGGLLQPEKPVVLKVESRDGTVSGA

[7] = biological target: T3, Gonadotropin-releasing hormone receptor (Homo sapiens) (UniProt P30968); test: Displacement of [125I]-(D-Trp6)-GnRH from human GnRH receptor at 50 nM
T3 sequence (whole entry): T1 sequence (P30968 whole entry)

[8] = Half life in orchidectomized Sprague-Dawley rat at 1 mg/kg, iv after 1 day; type: ADME, organism-based; design: dose 1 mg/kg, route intravenous; conditions: male, in vivo
Method in brief: (§2)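 Orchidectomized SD rats, single iv dose of 1 mg/kg in 20% DMSO/PEG 200; one-day PK study.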

[9] = Half life in orchidectomized Sprague-Dawley rat at 20 mg/kg, po after 1 day; type: ADME, organism-based; design: dose 20 mg/kg, route oral; conditions: male, in vivo
Method in brief: (§3)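 Orchidectomized SD rats, single oral dose of 20 mg/kg in 0.4 N HCl/2% TWEEN 80; iv arm 1 mg/kg in 20% DMSO/PEG 200 for bioavailability; one-day PK study.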

Rattus norvegicus [10] = test: AUC (0 to alpha) in orchidectomized Sprague-Dawley rat at 20 mg/kg, po after 1 day; type: ADME, organism-based, Plasma; design: dose 20 mg/kg, route oral; conditions: in vivo, 24 h; method in brief: as §3
Rattus norvegicus [11] = test: Oral bioavailability in orchidectomized Sprague-Dawley rat at 20 mg/kg after 1 day; type: ADME, organism-based; conditions: in vivo, 24 h; method in brief: as §3
[12] = Volume of distribution at steady state in orchidectomized Sprague-Dawley rat at 1 mg/kg, iv after 1 day; type: ADME, organism-based; design: dose 1 mg/kg, route intravenous; conditions: male, in vivo, read-out: Vdss; method in brief: as §2
[13] = Metabolic stability in rat liver microsomes assessed as compound remaining at 1 uM after 15 mins; type: ADME, Microsome; conditions: read-out: Stability

SMILES	pIC50 [1]	pIC50 [2]	Activity [7] [%]	other results
Cc1nc(C)c(CN2CCN(c3cccc4[nH]c(-c5ccc(C(C)(C)C)cc5)nc34)CC2)s1	7.57			
CCc1nc(C)c(CN2CCN(c3cccc4[nH]c(-c5ccc(C(C)(C)C)cc5)nc34)CC2)s1	7.70	6.92		
Cc1nn(C)c(C)c1CN1CCN(c2cccc3[nH]c(-c4ccc(C(C)(C)C)cc4)nc23)CC1	7.42	6.35		
CCc1nc(CN2CCN(c3cccc4[nH]c(-c5ccc(C(C)(C)C)cc5)nc34)CC2)cn1C	7.74	7.11		
CCn1cc(CN2CCN(c3cccc4[nH]c(-c5ccc(C(C)(C)C)cc5)nc34)CC2)nc1C	8.00	7.29		
CCCn1c(CC)nc(C)c1CN1CCN(c2cccc3[nH]c(-c4ccc(C(C)(C)C)cc4)nc23)CC1	7.24	6.92		
Cc1cc(CN2CCN(c3cccc4[nH]c(-c5ccc(C(C)(C)C)cc5)nc34)CC2)nn1C	7.08			
Cc1c(CN2CCN(c3cccc4[nH]c(-c5ccc(C(C)(C)C)cc5)nc34)CC2)ncn1C(C)C	7.72	7.21		
Cc1nc(CN2CCN(c3cccc4[nH]c(-c5ccc(C(C)(C)C)cc5)nc34)CC2)c[nH]1	8.12	7.55		pIC50 [3]: 6.60; pIC50 [4]: 7.36; half-life [5]: > 30 min; solubility [6]: 46 µg/mL (≈ 107 µM); inhibition at 3 µM (CYP2C9): 23%; inhibition at 3 µM (CYP2D6): 14%; inhibition at 3 µM (CYP3A4): 85%
CCCn1c(CC)nc(CN2CCN(c3cccc4[nH]c(-c5ccc(C(C)(C)C)cc5)nc34)CC2)c1C	7.54	7.24		
CCCCn1cnc(C)c1CN1CCN(c2cccc3[nH]c(-c4ccc(C(C)(C)C)cc4)nc23)CC1			67	
Cc1ncoc1CN1CCN(c2cccc3[nH]c(-c4ccc(C(C)(C)C)cc4)nc23)CC1	7.05	6.07		
Cn1nccc1CN1CCN(c2cccc3[nH]c(-c4ccc(C(C)(C)C)cc4)nc23)CC1			25	
CCCn1cc(CN2CCN(c3cccc4[nH]c(-c5ccc(C(C)(C)C)cc5)nc34)CC2)nc1C	7.74	7.39		half-life [8]: 54 min; pIC50 [3]: 6.62; half-life [9]: 174 min; AUC (Rattus norvegicus [10]): 3830 ng·h/mL; F (Rattus norvegicus [11]): 100%; pIC50 [4]: 7.37; half-life [5]: 25 min; solubility [6]: 55 µg/mL (≈ 117 µM); inhibition at 3 µM (CYP2C9): 19%; inhibition at 3 µM (CYP2D6): 13%; Vd [12]: 0.2 L/kg; inhibition at 3 µM (CYP3A4): 85%
Cc1ccc(CN2CCN(c3cccc4[nH]c(-c5ccc(C(C)(C)C)cc5)nc34)CC2)o1	6.15			
CCc1nc(CN2CCN(c3cccc4[nH]c(-c5ccc(C(C)(C)C)cc5)nc34)CC2)c(C)o1	7.57	6.26		
Cc1nc(CN2CCN(c3cccc4[nH]c(-c5ccc(C(C)(C)C)cc5)nc34)CC2)cn1C	8.00	7.47		pIC50 [3]: 6.52; pIC50 [4]: 7.64; half-life [5]: 9 min; solubility [6]: 51 µg/mL (≈ 115 µM); inhibition at 3 µM (CYP2C9): 12%; inhibition at 3 µM (CYP2D6): 3%; inhibition at 3 µM (CYP3A4): 66%
CCc1nc(C)sc1CN1CCN(c2cccc3[nH]c(-c4ccc(C(C)(C)C)cc4)nc23)CC1			26	
CCCCn1cnc(CN2CCN(c3cccc4[nH]c(-c5ccc(C(C)(C)C)cc5)nc34)CC2)c1C	7.34	7.31		pIC50 [3]: 6.24; pIC50 [4]: 7.15; half-life [5]: > 30 min; solubility [6]: 3 µg/mL (≈ 6.19 µM); inhibition at 3 µM (CYP2C9): 53%; inhibition at 3 µM (CYP2D6): 21%; inhibition at 3 µM (CYP3A4): 84%
CCCn1cnc(CN2CCN(c3cccc4[nH]c(-c5ccc(C(C)(C)C)cc5)nc34)CC2)c1C	7.92	7.33		
CCc1nc(C)c(CN2CCN(c3cccc4[nH]c(-c5ccc(C(C)(C)C)cc5)nc34)CC2)o1	7.43	6.49		
CCc1nc(CN2CCN(c3cccc4[nH]c(-c5ccc(C(C)(C)C)cc5)nc34)CC2)c(C)n1CC	8.10	7.31		pIC50 [3]: 6.53; pIC50 [4]: 7.89; half-life [5]: 12 min; solubility [6]: 25 µg/mL (≈ 51.6 µM)

SMILES	pIC50 [1]	pIC50 [2]	Activity [7] [%]	other results
CC(C)(C)c1ccc(-c2nc3c(N4CCN(Cc5ccco5)CC4)cccc3[nH]2)cc1			12	
Cc1n[nH]c(C)c1CN1CCN(c2cccc3[nH]c(-c4ccc(C(C)(C)C)cc4)nc23)CC1	7.17			
Cc1cc(CN2CCN(c3cccc4[nH]c(-c5ccc(C(C)(C)C)cc5)nc34)CC2)n(C)n1	7.64	6.51		
CC(C)(C)c1ccc(-c2nc3c(N4CCN(Cc5ccsc5)CC4)cccc3[nH]2)cc1			6	
CCc1nc(CN2CCN(c3cccc4[nH]c(-c5ccc(C(C)(C)C)cc5)nc34)CC2)cn1CC	7.96	7.16		
CCc1cc(CN2CCN(c3cccc4[nH]c(-c5ccc(C(C)(C)C)cc5)nc34)CC2)nn1C	7.37	6.46		
CCn1nc(CN2CCN(c3cccc4[nH]c(-c5ccc(C(C)(C)C)cc5)nc34)CC2)cc1C			32	
Cc1nc(C)c(CN2CCN(c3cccc4[nH]c(-c5ccc(C(C)(C)C)cc5)nc34)CC2)o1	7.51	6.13		
CC(C)(C)c1ccc(-c2nc3c(N4CCN(Cc5cnc[nH]5)CC4)cccc3[nH]2)cc1	7.68	6.54		
CCn1cc(CN2CCN(c3cccc4[nH]c(-c5ccc(C(C)(C)C)cc5)nc34)CC2)c(=O)[nH]c1=O				pIC50 [3]: 7.23; remaining at 0.25 h, 1 µM [13]: 12%; half-life [5]: 5 min; solubility [6]: 13 µg/mL (≈ 26.7 µM); inhibition at 3 µM (CYP2C9): 34%; inhibition at 3 µM (CYP2D6): 0%; inhibition at 3 µM (CYP3A4): 74%
Cc1nc(CN2CCN(c3cccc4[nH]c(-c5ccc(C(C)(C)C)cc5)nc34)CC2)c(C)s1	7.68			
CC(C)(C)c1ccc(-c2nc3c(N4CCN(Cc5ccc[nH]5)CC4)cccc3[nH]2)cc1			7	
Cn1cccc1CN1CCN(c2cccc3[nH]c(-c4ccc(C(C)(C)C)cc4)nc23)CC1			6	
Cn1cnc(CN2CCN(c3cccc4[nH]c(-c5ccc(C(C)(C)C)cc5)nc34)CC2)c1	7.48	7.01		
CC(C)(C)c1ccc(-c2nc3c(N4CCN(Cc5nccs5)CC4)cccc3[nH]2)cc1			26	
CC(C)(C)c1ccc(-c2nc3c(N4CCN(Cc5ccoc5)CC4)cccc3[nH]2)cc1			20	
CCCCc1nc(CN2CCN(c3cccc4[nH]c(-c5ccc(C(C)(C)C)cc5)nc34)CC2)cn1C	7.59	7.24		
CCCCc1nc(C)c(CN2CCN(c3cccc4[nH]c(-c5ccc(C(C)(C)C)cc5)nc34)CC2)s1			4	
CC(C)(C)c1ccc(-c2nc3c(N4CCN(Cc5ncc[nH]5)CC4)cccc3[nH]2)cc1			40	
CCc1cc(CN2CCN(c3cccc4[nH]c(-c5ccc(C(C)(C)C)cc5)nc34)CC2)n(C)n1	7.66	6.60		
CC(C)(C)c1ccc(-c2nc3c(N4CCN(Cc5cccs5)CC4)cccc3[nH]2)cc1			24	

From ChEMBL document CHEMBL1153337, “Small molecule antagonists of the gonadotropin-releasing hormone (GnRH) receptor: structure-activity relationships of small heterocyclic groups appended to the 2-phenyl-4-piperazinyl-benzimidazole template” (Bioorg Med Chem Lett, 2009)
